What was measured:
Homo sapiens [1] = experiment: Toxicity in healthy human assessed as pancreatitis at 500 mg, iv after 1 day; format: organism-based; conditions: in vivo, 24 h
Homo sapiens [2] = experiment: Non-renal clearance in end stage renal disease patient undergoing 12 hours continuous venovenous hemodiafiltration at 500 mg, iv; format: ADME, organism-based; conditions: in vivo
Summary of the method: (§1)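 For dialysis-dependent subjects on CVVH or CVVHDF after a 1-h 500-mg IV infusion, nonrenal CL = CL − (CL_R + CL_CRRT). CL_CRRT was the UF (or UF/dialysate) flow rate for each collection interval × the average sieving (or saturation) coefficient, where each coefficient is the fluid/plasma concentration ratio from paired samples at 1.25–12 h. Values are means ± SD.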

[3] = AUC (0 to infinity) in end stage renal disease patient undergoing 12 hours continuous venovenous hemofiltration at 500 mg, iv; format: ADME, organism-based; design: dose 500 mg, time infinity, route intravenous; conditions: human, plasma
Homo sapiens [4] = experiment: (§2) Clearance in end stage renal disease patient undergoing 12 hours continuous venovenous hemodiafiltration at 500 mg, iv; format: ADME, organism-based; conditions: in vivo, 12 h
[5] = as §2; format: ADME, organism-based; conditions: human, in vivo, 500 mg
Homo sapiens [6] = experiment: (§3) Clearance in healthy human at 500 mg, iv; format: ADME, organism-based; conditions: in vivo
Summary of the method: (§4)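 Healthy volunteers (n = 12) got a single 1-h 500-mg IV infusion. Plasma was sampled predose and at 0.25–12 h and assayed by LC-MS/MS (LLOQ 0.1 μg/ml). Noncompartmental analysis gave CL = dose/AUC0-∞ and CL_R = 0–12 h urinary amount/AUC0-12. Nonrenal CL = CL − CL_R. Values are means ± SD.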

[7] = as §3; format: ADME, organism-based; conditions: in vivo, 500 mg; summary of the method: as §4
Homo sapiens [8] = experiment: Non-renal clearance in healthy human at 500 mg, iv; format: ADME, organism-based; conditions: in vivo; summary of the method: as §4
Homo sapiens [9] = experiment: Non-renal clearance in end stage renal disease patient undergoing 12 hours continuous venovenous hemofiltration at 500 mg, iv; format: ADME, organism-based; conditions: in vivo; summary of the method: as §1
[10] = Terminal half life in end stage renal disease patient undergoing 12 hours continuous venovenous hemofiltration at 500 mg, iv; format: ADME, organism-based; conditions: human, in vivo, read-out: beta t1/2 (converted)
Summary of the method: (§5)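 Prefilter plasma was taken up to 12 h and measured by LC-MS/MS. Terminal λz came from log-linear regression over 1.5–12 h, and t1/2 = 0.693/λz (noncompartmental).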

[11] = Terminal half life in end stage renal disease patient undergoing 12 hours continuous venovenous hemodiafiltration at 500 mg, iv; format: ADME, organism-based; conditions: human, in vivo, read-out: beta t1/2 (converted); summary of the method: as §5
Homo sapiens [12] = experiment: (§6) Clearance in end stage renal disease patient undergoing 12 hours continuous venovenous hemofiltration at 500 mg, iv; format: ADME, organism-based; conditions: in vivo, 12 h
[13] = as §6; format: ADME, organism-based; conditions: human, in vivo, 500 mg
Homo sapiens [14] = experiment: Toxicity in healthy human assessed as pancreatitis at 500 mg, iv after 2 days; format: organism-based; conditions: in vivo, 48 h
[15] = Renal clearance in healthy human at 500 mg, iv; format: ADME, organism-based, Kidney; conditions: in vivo, read-out: CL_renal (converted); summary of the method: as §4
[16] = AUC (0 to infinity) in end stage renal disease patient undergoing 12 hours continuous venovenous hemodiafiltration at 500 mg, iv; format: ADME, organism-based; design: dose 500 mg, route intravenous, time infinity; conditions: human, plasma

Row | CL (Homo sapiens [2]) [L/h] | AUC(0-inf) [3] [µg·h/mL] | CL (Homo sapiens [4]) [L/h] | clearance [5] [mL/min] | CL (Homo sapiens [6]) [L/h] | clearance [7] [mL/min] | CL (Homo sapiens [8]) [L/h] | CL (Homo sapiens [9]) [L/h] | half-life [10] [h] | half-life [11] [h] | CL (Homo sapiens [12]) [L/h] | clearance [13] [mL/min] | CL renal [15] [mL/min] | AUC(0-inf) [16] [µg·h/mL] | SMILES | Activity (Homo sapiens [1]) | Activity (Homo sapiens [14])
1 | 4.22 | 114 | 5.98 | 98.2 | 15.9 | 265 | 6.73 | 3.58 | 4.24 | 3.87 | 4.94 | 82.4 | 153 | 87.5 | C[C@@H](O)[C@H]1C(=O)N2C(C(=O)O)=C(S[C@@H]3CN[C@H](CNS(N)(=O)=O)C3)[C@H](C)[C@H]12 [DORIPENEM] | Toxic | Non-toxic
2 | – | – | – | – | – | – | 14.2 | – | – | – | – | – | – | – | C[C@@H](O)[C@@H](C(=O)O)[C@@H]1NC(C(=O)O)=C(S[C@@H]2CN[C@H](CNS(N)(=O)=O)C2)[C@@H]1C | – | –
